The structures appear in SMILES notation. In brackets after ≈: the same amount, converted by molar mass. Activity calls are given as the source filed them. The rule behind the calls is not given here. Square brackets hold non-standard residues; d marks the D form. Peptide text beside a SMILES is read from it.

The nature of data set [1]: Retention time of compound by RP-HPLC analysis. It is filed as physicochemical. The method in brief:
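Analytical reversed-phase HPLC.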

Data set [2] concerns Enterococcus faecium. In words: Antibacterial activity against vancomycin resistant Enterococcus faecium BAA 2317 assessed as inhibition of bacterial growth incubated for 24 hrs by absorbance based microplate reader analysis. The class given is functional. To be noted: read-out: MIC100. The method, boiled down: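 Broth microdilution. A single colony was grown 24 h in its recommended broth, then diluted 1:10 000 in the same medium. Peptide serial dilutions were added from DMSO stock at 4 µL per 196 µL inoculated medium. Plates were incubated aerobically or anaerobically as each pathogen requires, at 37 °C for 24 h, and OD600 was read. MIC was the lowest concentration giving 100% growth inhibition. Duplicate wells; assay repeated five times independently.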

The subject of data set [3] is Salmonella enterica. Description: Antibacterial activity against Salmonella enterica ATCC 13314 assessed as inhibition of bacterial growth incubated for 24 hrs by absorbance based microplate reader analysis. The class given is functional. The method in brief:
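Broth microdilution. An overnight single-colony culture in recommended broth was diluted 1:10 000, and peptide serial dilutions in DMSO were added (4 µL into 196 µL). Plates incubated 24 h at 37 °C, aerobic or anaerobic as required, then OD600 read. Inhibition was calculated against pathogen-only and blank wells.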

Data set [4] relates to Staphylococcus aureus. Description: Bactericidal activity against Staphylococcus aureus ATCC 25923 assessed as inhibition of bacterial growth at MIC concentration incubated for 48 hrs by broth microdilution assay. The class given is functional, organism-based. The method, boiled down:
(§1)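 From broth-microdilution wells showing no growth, 10 µL was spotted onto agar and incubated 48 h at 37 °C. Plates were inspected for colonies. Fidaxomicin at 1 µM served as control.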
Background: Dilution methods test growth across graded concentrations, often in twofold steps.

A further data set deals with Clostridioides difficile. Description: Bactericidal activity against Clostridium difficile ATCC 43602 assessed as inhibition of bacterial growth at MIC concentration incubated for 48 hrs by broth microdilution assay. The class given is functional, organism-based. The method in brief:
as §1

The next data set deals with Listeria monocytogenes. In words: Bactericidal activity against Listeria monocytogenes ATCC 15313 assessed as inhibition of bacterial growth at MIC concentration incubated for 48 hrs by broth microdilution assay. It is filed as functional, organism-based. The method, boiled down: as §1
Data set [5] concerns Staphylococcus aureus. Description: Bactericidal activity against methicillin resistant Staphylococcus aureus BAA 2313 assessed as inhibition of bacterial growth at MIC concentration incubated for 48 hrs by broth microdilution assay. It is filed as functional, organism-based. The method, boiled down: (§2)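 Plates were incubated 48 h at 37 °C and examined for colonies. A fidaxomicin-treated culture at 1 µM served as the control.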

Data set [6] has as its system Enterococcus faecium. Description: Bactericidal activity against vancomycin resistant Enterococcus faecium BAA 2317 assessed as inhibition of bacterial growth at MIC concentration incubated for 48 hrs by broth microdilution assay. It is filed as functional, organism-based. The method in brief: as §2
Another data set relates to Escherichia coli. In words: Bactericidal activity against Escherichia coli ATCC 33694 assessed as inhibition of bacterial growth at MIC concentration incubated for 48 hrs by broth microdilution assay. The class given is functional, organism-based. The method in brief:
as §1

The test system of a further data set is Pseudomonas aeruginosa. In words: Bactericidal activity against Pseudomonas aeruginosa BAA 1744 assessed as inhibition of bacterial growth at MIC concentration incubated for 48 hrs by broth microdilution assay. It is filed as functional, organism-based. The method in brief: as §1
Data set [7] deals with Salmonella enterica. In words: Bactericidal activity against Salmonella enterica ATCC 13314 assessed as inhibition of bacterial growth at MIC concentration incubated for 48 hrs by broth microdilution assay. The class given is functional, organism-based. The method, boiled down: as §1
Data set [8] relates to Staphylococcus aureus. In words: Antibacterial activity against Staphylococcus aureus ATCC 25923 assessed as reduction in bacterial growth at MIC concentration measured after 24 hrs by time-kill kinetic analysis. It is filed as functional, organism-based. The method in brief:
(§3)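 Samples (5 µL) taken at 0, 1, 2, 4, 6, 12, 18 and 24 h, tenfold diluted in 0.85% NaCl, and plated on TSA overnight at 37 °C for CFU counts. Two independent duplicates.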

The test system of data set [9] is Staphylococcus aureus. In words: Antibacterial activity against Staphylococcus aureus ATCC 25923 assessed as reduction in colony forming units at MIC concentration measured after 2 hrs by time-kill kinetic analysis. It is filed as functional. The method in brief:
as §3

In data set [10] the test system is Staphylococcus aureus. In words: Antibacterial activity against Staphylococcus aureus ATCC 25923 assessed as reduction in surviving bacteria at MIC concentration measured within 6 hrs by time-kill kinetic analysis. The class given is functional. The method, boiled down: as §3
Data set [11] relates to Staphylococcus aureus. In words: Induction of morphological changes in Staphylococcus aureus ATCC 25923 assessed as leakage of intracellular content at MIC concentration by transmission electron microscopic analysis. It is filed as functional, organism-based. The method in brief:
(§4)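 Cells were pelleted at 4 °C, washed in 0.1 M PBS pH 7.2, and fixed overnight (4% formaldehyde, 1.25% glutaraldehyde, ruthenium red). Post-fixed in 1% OsO4, dehydrated through ethanol, embedded in epoxy resin and imaged by TEM.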

Data set [12] concerns Staphylococcus aureus. Description: Induction of morphological changes in Staphylococcus aureus ATCC 25923 assessed as cell damage at MIC concentration by transmission electron microscopic analysis. The class given is functional, organism-based. The method in brief: as §4
Data set [13] concerns Staphylococcus aureus. Description: Induction of morphological changes in Staphylococcus aureus ATCC 25923 assessed as extracellular protrusions by measuring fragments of lysed cell wall at MIC concentration by transmission electron microscopic analysis. It is filed as functional, organism-based. The method, boiled down: as §4
For data set [14], the system named is Staphylococcus aureus. Description: Induction of morphological changes in Staphylococcus aureus ATCC 25923 assessed as appearance of detached fragments at MIC concentration by transmission electron microscopic analysis. It is filed as functional, organism-based. The method, boiled down:
as §4

For the compound `CC[C@H](C)[C@@H]1NC(=O)CNC(=O)CNC(=O)[C@H](CO)NC(=O)[C@H]([C@@H](C)CC)NC(=O)[C@H](CCCCN)NC(=O)[C@H](CO)NC(=O)[C@H](CC(C)C)NC(=O)[C@@H](C(C)C)NC(=O)[C@@H]2CCCN2C(=O)[C@H]([C@@H](C)CC)NC(=O)[C@H](C(C)C)NC(=O)[C@H](CC(C)C)NC(=O)[C@@H]2CCCN2C(=O)CNC1=O` (cyclo(LSKISGGIGPLVIP[dV])), the Retention_time in [1] was 17.76 min. The MIC with Enterococcus faecium [2] was 1.5 µM (≈ 2.15 µg/mL). In addition, in the data set on Salmonella enterica [3], the result was inactive. For the same compound, the outcome in the data set with Staphylococcus aureus [4], in the data set on Clostridioides difficile, in the data set on Listeria monocytogenes, with Staphylococcus aureus [5], in the data set on Enterococcus faecium [6] and in the data set on Escherichia coli was Active. Besides, the result in the data set on Pseudomonas aeruginosa, in the data set on Salmonella enterica [7], with Staphylococcus aureus [8], with Staphylococcus aureus [11], in the data set on Staphylococcus aureus [12] and with Staphylococcus aureus [13] was Active. In addition, the result with Staphylococcus aureus [14] was Active. For the same compound, the Activity with Staphylococcus aureus [9] turned out to be 3 log10CFU/ml; with Staphylococcus aureus [10], 5 log10CFU/ml.

(Values after ChEMBL document CHEMBL6177914, “Human microbiome derived synthetic antimicrobial peptides with activity against Gram-negative, Gram-positive, and antibiotic resistant bacteria” (RSC Med Chem, 2025).)
